# PRMT1 FP inh = PRMT1 (human) inhibition, primary screen. inhibition, % at 2.79 µM. AID 652257. actives 1.3% (n = 370,000). recombinant PRMT1, activity-based probe fluorescence polarization. Q99873;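 active = inhibition above about 21% made by adding two undisclosed values, limit read from the data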
# Target sequence (Q99873 whole entry, looked up): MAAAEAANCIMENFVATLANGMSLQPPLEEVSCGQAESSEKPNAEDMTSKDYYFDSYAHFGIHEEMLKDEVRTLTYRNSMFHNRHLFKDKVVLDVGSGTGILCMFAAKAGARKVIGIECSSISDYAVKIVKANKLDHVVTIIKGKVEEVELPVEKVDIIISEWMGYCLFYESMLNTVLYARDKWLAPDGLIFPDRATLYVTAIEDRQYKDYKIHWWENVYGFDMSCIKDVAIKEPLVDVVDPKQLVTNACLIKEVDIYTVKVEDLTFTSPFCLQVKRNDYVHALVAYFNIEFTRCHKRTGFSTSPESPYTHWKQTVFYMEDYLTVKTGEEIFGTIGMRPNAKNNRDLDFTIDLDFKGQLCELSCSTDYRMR
# SIAE inh = inhibitors of human sialic acid acetylesterase SIAE; Q9HAT2; SIAE FP-Rh probe binding, fluorescence polarization; inhibition, % at 9.66 µM; actives 0.69% (n = 370,000);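 active = inhibition above a cutoff: mean of compounds within the control limits plus 3 SD of those, cut at about 17% in these data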;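 note: 0% = plate median of compound wells and 100% = probe without SIAE protein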
# GASC-1 inh = human JMJD2C demethylase inhibition. GST-JMJD2C(1-420) H3K9me3 demethylation, DELFIA europium. AID 2099. actives 0.069% (n = 330,000). inhibition, % at 2.35 µM. Q9H3R0;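 active = more than half of a compound's replicate wells show inhibition beyond 50%, single wells judged on their own value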;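 note: signal counts dimethyl H3K9 product captured on neutravidin plate; 0% = median of DMSO wells and 100% = 0.3 times that DMSO median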
# ABHD4 inh = inhibitors of mouse ABHD4; Q8VD66; purified mABHD4, FP-Rh probe fluorescence polarization; inhibition, % at 8.92 µM; actives 0.54% (n = 370,000); AID 720543;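 active = inhibition exceeding the mean over every tested compound plus 3 SD, cut at about 30% in these data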;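 note: 0% = plate median of compound wells and 100% = S159A mutant with DMSO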
#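 Assay system: Wild-type mouse ABHD4 protein | Medium: HEPES pH 7.0 buffer, 150 mM NaCl, 0.01% Pluronic F-127 | Incubation: Enzyme–compound pre-incubation 45 min, then probe 60 min, both 25 °C | Technique: Fluorescence polarization with parallel and perpendicular emission, 525/598 nm | Evaluation: % inhibition of FP-Rh probe binding versus controls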
# HTRA1 inh = inhibitors of human serine peptidase HTRA1. Q92743. recombinant HTRA1, FP-rhodamine activity-based probe, fluorescence polarization. inhibition, % at 5.96 µM. actives 0.5% (n = 340,000); in the data active = inhibition above about 36%;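 note: 0% = enzyme with DMSO and 100% = wells lacking enzyme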
# ABHD4 confirm = ABHD4 (mouse) inhibition, FP confirmation; inhibition, % at 8.92 µM; actives 55% (n = 1,800); purified mABHD4, FP-Rh probe fluorescence polarization; shares compounds with ABHD4 inh;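 active = mean inhibition across replicates above the hit cutoff set in the primary screen, cut at about 30% in these data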;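 note: 0% = wild-type ABHD4 with DMSO and 100% = catalytically dead S159A mutant with DMSO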
# * hit, by the source's call; nt = not tested or not shown. An excerpt weighted towards active compounds, which were near 2.4% of everything screened.
SMILES,PRMT1 FP inh,SIAE inh,GASC-1 inh,ABHD4 inh,HTRA1 inh,ABHD4 confirm
COc1ccc(-c2nnc(CSc3nc4ccccc4c(=O)n3CC(C)C)o2)cc1OC,3,-11,5,31*,-28,28
Nc1cc2c(cc1Br)[nH]c(=O)c1ccccc12,3,-3,nt,31*,28,31*
O=C(O)c1ccc(NCCC2=CCCCC2)c([N+](=O)[O-])c1,1,1,-5,41*,-5,45*
O=C(/C=C/c1ccccc1)c1ccc(NC2=NCCCS2)cc1,3,0,20,1,-19,nt
O=C(/C=C/c1ccc([N+](=O)[O-])cc1)c1ccccc(=O)c1O,15,14,nt,43*,27,12
CCN(CC)c1c(C)nc2ccc(C(=O)Nc3cc(-c4ccccc4)ccc3OC)cn12,1,-1,nt,53*,nt,59*
CC1Oc2ccccc2C=C1/C=N/Nc1ccc(C(=O)O)cc1 (stereo unspecified),10,2,-8,32*,-2,31*
C[C@H]1CN([C@@H](C)CO)S(=O)(=O)c2ccc(Br)cc2O[C@H]1CN(C)C(=O)c1ccccc1F,1,3,nt,6,nt,nt
C[C@H](CO)N1C[C@H](C)[C@H](CN(C)C(=O)Nc2ccc(N3CCCCC3)cc2)OCc2cnnn2CCCC1=O,-2,-8,nt,-10,nt,nt
O=S(=O)(Nc1cccc2[nH]ncc12)c1cccs1,0,7,-19,3,0,nt
COc1ccc(Nc2ccc(C(=O)O)cc2[N+](=O)[O-])cc1,4,-2,2,49*,3,43*
COc1ccc(Cc2c(O)nc(SCC(C)C)[nH]c2=O)cc1,4,-9,8,0,-3,nt
COc1ccc(-c2oc3c(OC)c(OC)c(OC)c(O)c3c(=O)c2OC)cc1OC,1,7,-17,1,18,nt
CCOC(=O)NC(=O)/C(C#N)=C\Nc1sccc1C(=O)OC,56*,8,13,63*,27,-3
CCN(CC)C(=O)c1ccc(-c2nnc(Nc3ccc(C(=O)N(C)C)cc3)c3ccccc23)cc1,10,4,7,-7,-2,nt
O=C(Nc1ccccc1F)Nc1cccc2ccc(O)cc12,6,11,-26,31*,33,43*
Cc1ccc2c(c1)c(N=Nc1cccc(C(=O)O)c1)c(O)n2C,3,-4,4,31*,-1,45*
CCOC(=O)Cc1csc(NC(=O)c2sc3nc4ccc(C)cc4cc3c2N)n1,0,4,5,36*,-17,14
N#C/C(=C\c1ccc(O)c([N+](=O)[O-])c1)c1nc2ccccc2s1,5,-50,-15,30*,17,71*
CCCCCCCCN1C(=O)[C@@H](CC(=O)NCCc2ccccc2OC)C[C@@]2(C(=O)OC)C1=C[C@H](COCc1ccccc1)O[C@@H]2C,0,0,nt,0,nt,nt
O=C(c1cc(Cl)cc(Cl)c1)N1CC[C@H]2[C@H](CCCN2Cc2ccccc2)C1,2,-1,nt,4,nt,nt
COc1ccccc1CN(C)C(=O)c1ccc2c(c1)NC(=O)CS2,2,1,7,2,2,nt
Cc1ccc(NC(=S)NNC(=O)c2cnccn2)cc1,0,12,nt,52*,nt,59*
Cc1ccnc(SCc2cc(=O)c(OC(=O)c3ccc(C#N)cc3)co2)n1,10,3,nt,3,nt,nt
O=C1NC(=O)C(=Cc2ccccc2)N1,13,-6,nt,-6,-2,nt
SMILES,PRMT1 FP inh,SIAE inh,GASC-1 inh,ABHD4 inh,HTRA1 inh,ABHD4 confirm
Cc1nn(Cc2ccc(Cl)cc2Cl)c(C)c1NC(=O)CCl,2,-5,0,-2,-1,nt
CCOC(=O)c1c(NC(=S)Nc2ccccc2)sc2c1CC(C)(C)SC2,1,-20,-3,-10,-81,nt
COc1cc(/C=C/C(=O)O)cc(S(=O)(=O)Nc2cc(Cl)c(Cl)cc2Cl)c1OC,2,2,-11,32*,-11,35*
CCN=C1S/C(=C\c2cn(C(C)=O)nc2-c2ccccc2)C(=O)N1CC,-3,-8,3,-4,-33,nt
COc1ccc(CCC(=O)OCc2csc(CC(=O)Nc3ccccc3C)n2)cc1,-3,-4,13,36*,-10,19
C[C@@H]1ON(C)[C@H]2C[C@H]3c4[nH]c5c(-c6ccccc6F)cccc5c4CCN3C[C@@H]12,1,6,nt,9,nt,nt

# Assay outcomes as filed in PubChem BioAssay.
